pIC50, pKi: −log10 of the molar value.
These compounds were tested against T1, Sodium-dependent serotonin transporter (Homo sapiens, UniProt P31645) (assay: Inhibition of [3H]5-HT uptake into human SERT expressing HEK293 cells).
T1 sequence (P31645 whole entry): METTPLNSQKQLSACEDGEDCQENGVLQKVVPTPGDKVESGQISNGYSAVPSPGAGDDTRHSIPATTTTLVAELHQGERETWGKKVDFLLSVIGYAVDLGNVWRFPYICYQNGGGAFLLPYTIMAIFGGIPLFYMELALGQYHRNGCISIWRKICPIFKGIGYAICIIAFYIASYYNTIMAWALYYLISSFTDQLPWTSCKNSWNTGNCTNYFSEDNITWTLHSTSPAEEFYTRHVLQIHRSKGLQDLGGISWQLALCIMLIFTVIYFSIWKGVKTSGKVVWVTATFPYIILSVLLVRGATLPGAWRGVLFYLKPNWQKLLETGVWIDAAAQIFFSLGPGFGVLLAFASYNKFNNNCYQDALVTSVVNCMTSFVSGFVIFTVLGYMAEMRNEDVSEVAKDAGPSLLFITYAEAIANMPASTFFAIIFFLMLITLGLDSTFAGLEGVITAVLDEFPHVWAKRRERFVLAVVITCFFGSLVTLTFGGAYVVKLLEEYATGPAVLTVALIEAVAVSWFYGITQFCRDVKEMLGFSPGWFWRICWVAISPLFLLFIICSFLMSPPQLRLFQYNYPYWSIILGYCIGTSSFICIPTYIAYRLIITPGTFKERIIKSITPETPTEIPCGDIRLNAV
Type: cell-based
How it was run: (§1)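 Intact HEK293 cells stably expressing human SERT or DAT, scraped and triturated, preincubated with drug 10 min at 25 °C in Krebs-HEPES pH 7.4; [3H]5-HT or [3H]DA (20 nM final) added for 10 min; filtration, scintillation counting. Nonspecific: 5 µM imipramine (SERT) or 5 µM mazindol (DAT). Triplicate points, ≥3 experiments.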
CCCC(c1ccc(Cl)cc1)C1CCCCN1 (centres undefined) gave a pIC50 of 5.54.
Clc1ccc(C(CCc2ccccc2)C2CCCCN2)cc1 (centres undefined) gave a pIC50 of 6.68.
CC(=O)C(c1ccccc1)C1CCCCN1 (centres undefined) was tested, and the pIC50 was under 5.01.
In the case of CC(C)(C)CC(c1ccc(Cl)cc1)C1CCCCN1 (centres undefined), the pIC50 was under 5.08.
In the case of CCC(c1ccc(Cl)cc1)C1CCCCN1 (centres undefined), the pIC50 was 5.39.
COc1cccc(C(CC(C)C)C2CCCCN2)c1 (stereo in doubt; form 1) showed a pIC50 of 5.57.
COc1ccc(C(CC(C)C)C2CCCCN2)cc1 (stereo in doubt; form 1) was tested, and the pIC50 was 5.46.
For CC(C)CC(c1ccc(Cl)c(Cl)c1)C1CCCCN1 (stereo in doubt; form 1), the pIC50 was 5.96.
COC(=O)C(c1ccc(Cl)cc1)C1CCCCN1 (stereo in doubt; form 1) gave a pIC50 of under 5.01.
Compound CC(c1ccc(Cl)cc1)C1CCCCN1 (stereo in doubt; form 1) has a pIC50 of 5.72.
CCC(CC)C(c1ccc(Cl)cc1)C1CCCCN1 (stereo in doubt; form 1) showed a pIC50 of under 5.03.
Compound CC(C)CC(c1cccc(Cl)c1)C1CCCCN1 (stereo in doubt; form 1) has a pIC50 of 5.68.
For CCCC(c1ccc(Cl)c(Cl)c1)C1CCCCN1 (stereo in doubt; form 1), the pIC50 was 6.25.
Work on CCCCCC(c1ccc(Cl)cc1)C1CCCCN1 (stereo in doubt; form 1) yielded a pIC50 of 5.82.
CC(C)CCC(c1ccc(Cl)cc1)C1CCCCN1 (stereo in doubt; form 1) was tested, and the pIC50 was 5.14.
CCCCC(c1ccc(Cl)c(Cl)c1)C1CCCCN1 (stereo in doubt; form 1) was tested, and the pIC50 was 5.85.
Clc1ccc(C(CCCc2ccccc2)C2CCCCN2)cc1 (stereo in doubt; form 1) showed a pIC50 of 5.80.
For COc1cccc(C(CC(C)C)C2CCCCN2)c1 (stereo in doubt; form 2), the pIC50 was 5.59.

What follows are compounds tested against T2, Sodium-dependent dopamine transporter (Homo sapiens, UniProt Q01959) (assay: Displacement of [125I]RTI-55 from human DAT expressing HEK293 cells).
T2 sequence (Q01959 whole entry): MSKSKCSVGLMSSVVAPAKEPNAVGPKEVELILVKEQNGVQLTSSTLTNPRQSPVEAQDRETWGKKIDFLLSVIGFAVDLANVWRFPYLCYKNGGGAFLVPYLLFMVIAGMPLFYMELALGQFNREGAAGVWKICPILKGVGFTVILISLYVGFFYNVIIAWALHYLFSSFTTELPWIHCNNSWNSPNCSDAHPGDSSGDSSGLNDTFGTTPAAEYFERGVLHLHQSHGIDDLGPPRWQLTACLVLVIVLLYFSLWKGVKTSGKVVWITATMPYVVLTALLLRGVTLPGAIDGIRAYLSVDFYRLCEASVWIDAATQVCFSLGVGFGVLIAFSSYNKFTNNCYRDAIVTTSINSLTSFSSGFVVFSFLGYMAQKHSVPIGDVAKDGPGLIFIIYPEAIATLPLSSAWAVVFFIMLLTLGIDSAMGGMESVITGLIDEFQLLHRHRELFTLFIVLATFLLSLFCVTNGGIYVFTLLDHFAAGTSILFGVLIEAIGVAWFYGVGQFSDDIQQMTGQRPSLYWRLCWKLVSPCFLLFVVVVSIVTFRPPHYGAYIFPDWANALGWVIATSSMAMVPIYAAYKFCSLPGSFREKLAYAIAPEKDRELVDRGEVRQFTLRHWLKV
Type: cell-based
Work on CCCC(c1ccc(Cl)cc1)C1CCCCN1 (centres undefined) yielded a pKi of 7.96.
In the case of CC(=O)C(c1ccccc1)C1CCCCN1 (centres undefined), the pKi was 6.43.
Work on CCC(c1ccc(Cl)cc1)C1CCCCN1 (centres undefined) yielded a pKi of 5.74.
With COc1cccc(C(CC(C)C)C2CCCCN2)c1 (stereo in doubt; form 1) the pKi was 7.66.
With COc1ccc(C(CC(C)C)C2CCCCN2)cc1 (stereo in doubt; form 1) the pKi was 7.28.
For CC(C)CC(c1ccc(Cl)c(Cl)c1)C1CCCCN1 (stereo in doubt; form 1), the pKi was 9.00.
CC(c1ccc(Cl)cc1)C1CCCCN1 (stereo in doubt; form 1) showed a pKi of 6.74.
CCC(CC)C(c1ccc(Cl)cc1)C1CCCCN1 (stereo in doubt; form 1) showed a pKi of 6.40.
CC(C)CC(c1cccc(Cl)c1)C1CCCCN1 (stereo in doubt; form 1) showed a pKi of 8.43.
CCCC(c1ccc(Cl)c(Cl)c1)C1CCCCN1 (stereo in doubt; form 1) showed a pKi of 9.01.
CCCCCC(c1ccc(Cl)cc1)C1CCCCN1 (stereo in doubt; form 1) gave a pKi of 7.64.
CC(C)CCC(c1ccc(Cl)cc1)C1CCCCN1 (stereo in doubt; form 1) was tested, and the pKi was 8.44.
Compound CCCCC(c1ccc(Cl)c(Cl)c1)C1CCCCN1 (stereo in doubt; form 1) has a pKi of 8.64.
Clc1ccc(C(CCCc2ccccc2)C2CCCCN2)cc1 (stereo in doubt; form 1) showed a pKi of 6.36.
COc1cccc(C(CC(C)C)C2CCCCN2)c1 (stereo in doubt; form 2) gave a pKi of 6.02.

Each compound was assayed against T3, Sodium-dependent noradrenaline transporter (Homo sapiens, UniProt P23975) (assay: Displacement of [125I]RTI-55 from human NET expressing HEK293 cells).
T3 sequence (P23975 whole entry): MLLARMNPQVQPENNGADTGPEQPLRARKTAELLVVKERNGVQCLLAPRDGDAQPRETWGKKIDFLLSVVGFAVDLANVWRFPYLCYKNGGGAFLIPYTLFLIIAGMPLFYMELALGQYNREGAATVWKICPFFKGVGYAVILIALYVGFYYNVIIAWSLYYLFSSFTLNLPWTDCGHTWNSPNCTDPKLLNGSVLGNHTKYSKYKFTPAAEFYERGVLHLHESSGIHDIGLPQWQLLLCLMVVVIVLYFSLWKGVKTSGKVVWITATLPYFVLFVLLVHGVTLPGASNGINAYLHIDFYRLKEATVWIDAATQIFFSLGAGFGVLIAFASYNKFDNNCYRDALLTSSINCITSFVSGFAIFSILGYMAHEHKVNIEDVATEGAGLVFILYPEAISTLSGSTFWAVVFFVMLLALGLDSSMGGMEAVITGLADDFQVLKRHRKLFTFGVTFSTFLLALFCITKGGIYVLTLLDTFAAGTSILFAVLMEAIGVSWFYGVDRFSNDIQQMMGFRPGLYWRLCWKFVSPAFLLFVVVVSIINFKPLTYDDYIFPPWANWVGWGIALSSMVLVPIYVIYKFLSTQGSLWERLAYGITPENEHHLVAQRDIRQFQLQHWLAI
Type: cell-based
Compound CCCC(c1ccc(Cl)cc1)C1CCCCN1 (centres undefined) has a pKi of 6.70.
Work on CC(=O)C(c1ccccc1)C1CCCCN1 (centres undefined) yielded a pKi of 5.57.
In the case of CC(C)(C)CC(c1ccc(Cl)cc1)C1CCCCN1 (centres undefined), the pKi was under 5.26.
CCC(c1ccc(Cl)cc1)C1CCCCN1 (centres undefined) showed a pKi of under 5.04.
For COc1cccc(C(CC(C)C)C2CCCCN2)c1 (stereo in doubt; form 1), the pKi was 5.42.
In the case of COc1ccc(C(CC(C)C)C2CCCCN2)cc1 (stereo in doubt; form 1), the pKi was 5.51.
In the case of CC(C)CC(c1ccc(Cl)c(Cl)c1)C1CCCCN1 (stereo in doubt; form 1), the pKi was 7.60.
With CC(c1ccc(Cl)cc1)C1CCCCN1 (stereo in doubt; form 1) the pKi was 6.44.
With CCC(CC)C(c1ccc(Cl)cc1)C1CCCCN1 (stereo in doubt; form 1) the pKi was 6.01.
CC(C)CC(c1cccc(Cl)c1)C1CCCCN1 (stereo in doubt; form 1) showed a pKi of 7.64.
For CCCC(c1ccc(Cl)c(Cl)c1)C1CCCCN1 (stereo in doubt; form 1), the pKi was 8.41.
Work on CCCCCC(c1ccc(Cl)cc1)C1CCCCN1 (stereo in doubt; form 1) yielded a pKi of 6.80.
CC(C)CCC(c1ccc(Cl)cc1)C1CCCCN1 (stereo in doubt; form 1) showed a pKi of 6.08.
CCCCC(c1ccc(Cl)c(Cl)c1)C1CCCCN1 (stereo in doubt; form 1) showed a pKi of 7.92.
With Clc1ccc(C(CCCc2ccccc2)C2CCCCN2)cc1 (stereo in doubt; form 1) the pKi was 6.31.
Work on COc1cccc(C(CC(C)C)C2CCCCN2)c1 (stereo in doubt; form 2) yielded a pKi of 4.92.

The compounds below were run against T3, Sodium-dependent noradrenaline transporter (assay: Inhibition of [3H]NE uptake into human NET expressing HEK293 cells).
Type: cell-based
CCCC(c1ccc(Cl)cc1)C1CCCCN1 (centres undefined) gave a pIC50 of 7.30.
CC(=O)C(c1ccccc1)C1CCCCN1 (centres undefined) gave a pIC50 of 6.66.
For CCC(c1ccc(Cl)cc1)C1CCCCN1 (centres undefined), the pIC50 was 5.89.
COc1cccc(C(CC(C)C)C2CCCCN2)c1 (stereo in doubt; form 1) showed a pIC50 of 6.48.
In the case of COc1ccc(C(CC(C)C)C2CCCCN2)cc1 (stereo in doubt; form 1), the pIC50 was 6.39.
In the case of CC(C)CC(c1ccc(Cl)c(Cl)c1)C1CCCCN1 (stereo in doubt; form 1), the pIC50 was 8.05.
In the case of CC(c1ccc(Cl)cc1)C1CCCCN1 (stereo in doubt; form 1), the pIC50 was 7.46.
Compound CCC(CC)C(c1ccc(Cl)cc1)C1CCCCN1 (stereo in doubt; form 1) has a pIC50 of 6.48.
Work on CC(C)CC(c1cccc(Cl)c1)C1CCCCN1 (stereo in doubt; form 1) yielded a pIC50 of 7.85.
CCCC(c1ccc(Cl)c(Cl)c1)C1CCCCN1 (stereo in doubt; form 1) gave a pIC50 of 8.09.
CCCCCC(c1ccc(Cl)cc1)C1CCCCN1 (stereo in doubt; form 1) gave a pIC50 of 7.31.
Work on CC(C)CCC(c1ccc(Cl)cc1)C1CCCCN1 (stereo in doubt; form 1) yielded a pIC50 of 6.68.
With CCCCC(c1ccc(Cl)c(Cl)c1)C1CCCCN1 (stereo in doubt; form 1) the pIC50 was 7.57.
Compound Clc1ccc(C(CCCc2ccccc2)C2CCCCN2)cc1 (stereo in doubt; form 1) has a pIC50 of 6.22.
Compound COc1cccc(C(CC(C)C)C2CCCCN2)c1 (stereo in doubt; form 2) has a pIC50 of 5.85.

What follows are compounds tested against T2, Sodium-dependent dopamine transporter (assay: Inhibition of [3H]DA uptake at human DAT expressing HEK293 cells).
Type: cell-based
How it was run: as §1
CCCC(c1ccc(Cl)cc1)C1CCCCN1 (centres undefined) showed a pIC50 of 8.13.
CC(=O)C(c1ccccc1)C1CCCCN1 (centres undefined) was tested, and the pIC50 was 6.72.
In the case of CCC(c1ccc(Cl)cc1)C1CCCCN1 (centres undefined), the pIC50 was 5.55.
COc1cccc(C(CC(C)C)C2CCCCN2)c1 (stereo in doubt; form 1) was tested, and the pIC50 was 7.46.
COc1ccc(C(CC(C)C)C2CCCCN2)cc1 (stereo in doubt; form 1) gave a pIC50 of 7.60.
With CC(C)CC(c1ccc(Cl)c(Cl)c1)C1CCCCN1 (stereo in doubt; form 1) the pIC50 was 8.26.
CC(c1ccc(Cl)cc1)C1CCCCN1 (stereo in doubt; form 1) showed a pIC50 of 7.66.
With CCC(CC)C(c1ccc(Cl)cc1)C1CCCCN1 (stereo in doubt; form 1) the pIC50 was 6.62.
For CC(C)CC(c1cccc(Cl)c1)C1CCCCN1 (stereo in doubt; form 1), the pIC50 was 8.55.
For CCCC(c1ccc(Cl)c(Cl)c1)C1CCCCN1 (stereo in doubt; form 1), the pIC50 was 8.35.
In the case of CCCCCC(c1ccc(Cl)cc1)C1CCCCN1 (stereo in doubt; form 1), the pIC50 was 7.35.
Work on CC(C)CCC(c1ccc(Cl)cc1)C1CCCCN1 (stereo in doubt; form 1) yielded a pIC50 of 7.85.
CCCCC(c1ccc(Cl)c(Cl)c1)C1CCCCN1 (stereo in doubt; form 1) showed a pIC50 of 8.24.
For Clc1ccc(C(CCCc2ccccc2)C2CCCCN2)cc1 (stereo in doubt; form 1), the pIC50 was 6.54.
In the case of COc1cccc(C(CC(C)C)C2CCCCN2)c1 (stereo in doubt; form 2), the pIC50 was 6.85.

These compounds were tested against T1, Sodium-dependent serotonin transporter (assay: Displacement of [125I]RTI-55 from human SERT expressing HEK293 cells).
Type: cell-based
How it was run: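 Membranes from HEK293 cells stably expressing human DAT or SERT (lysed in hypotonic HEPES/EDTA, pelleted, resuspended in 0.32 M sucrose) preincubated with drug 10 min at rt, then [125I]RTI-55 added; 90 min rt in dark; filtration, scintillation counting. Krebs-HEPES buffer pH 7.4. Nonspecific: 5 µM mazindol (DAT) or 5 µM imipramine (SERT). Duplicate points, ≥3 experiments.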
Work on CCCC(c1ccc(Cl)cc1)C1CCCCN1 (centres undefined) yielded a pKi of 5.57.
Clc1ccc(C(CCc2ccccc2)C2CCCCN2)cc1 (centres undefined) showed a pKi of 5.74.
With CC(=O)C(c1ccccc1)C1CCCCN1 (centres undefined) the pKi was 5.11.
CCC(c1ccc(Cl)cc1)C1CCCCN1 (centres undefined) gave a pKi of 5.38.
Compound COc1cccc(C(CC(C)C)C2CCCCN2)c1 (stereo in doubt; form 1) has a pKi of 5.38.
COc1ccc(C(CC(C)C)C2CCCCN2)cc1 (stereo in doubt; form 1) was tested, and the pKi was 5.55.
In the case of CC(C)CC(c1ccc(Cl)c(Cl)c1)C1CCCCN1 (stereo in doubt; form 1), the pKi was 5.80.
For CC(c1ccc(Cl)cc1)C1CCCCN1 (stereo in doubt; form 1), the pKi was 5.31.
In the case of CCC(CC)C(c1ccc(Cl)cc1)C1CCCCN1 (stereo in doubt; form 1), the pKi was 5.41.
CCCC(c1ccc(Cl)c(Cl)c1)C1CCCCN1 (stereo in doubt; form 1) showed a pKi of 5.74.
Compound CCCCCC(c1ccc(Cl)cc1)C1CCCCN1 (stereo in doubt; form 1) has a pKi of 5.66.
With CC(C)CCC(c1ccc(Cl)cc1)C1CCCCN1 (stereo in doubt; form 1) the pKi was 5.30.
Compound CCCCC(c1ccc(Cl)c(Cl)c1)C1CCCCN1 (stereo in doubt; form 1) has a pKi of 5.89.
Compound Clc1ccc(C(CCCc2ccccc2)C2CCCCN2)cc1 (stereo in doubt; form 1) has a pKi of 6.15.
COc1cccc(C(CC(C)C)C2CCCCN2)c1 (stereo in doubt; form 2) showed a pKi of 5.42.

From ChEMBL document CHEMBL1139231 (J Med Chem, 2007)
